From ChEMBL document CHEMBL1138426, “Synthesis and DNA-binding ability of C2R-fluoro substituted DC-81 and its dimers” (Bioorg Med Chem Lett, 2007)

Tests used:
[1] = system: DNA; assay: Binding affinity to calf thymus DNA at 1:5 (compound:DNA) molar ratio in pH 7.0, 37 degC after 18 hrs by thermal denaturation study; format: nucleic-acid assay; details: Bos taurus
Summary of the method: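 Thermal denaturation of calf thymus DNA at pH 7.00 ± 0.01. The buffer was aqueous sodium phosphate (10 mM sodium phosphate + 1 mM EDTA). DNA was 100 μM and compound 20 μM, a 1:5 molar ratio. The mix was incubated at 37 °C for 0, 18 or 36 h before melting. ΔTm is the shift from the Tm of DNA alone (mean of 10 determinations), ±0.1–0.2 °C.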

[2] = system: DNA; assay: Binding affinity to calf thymus DNA at 1:5 (compound:DNA) molar ratio in pH 7.0, 37 degC after 36 hrs by thermal denaturation study; details: Bos taurus

SMILES	ΔTm [1]	ΔTm [2]
COc1cc2c(cc1OCCCCOc1cc3c(cc1OC)C(=O)N1C[C@H](F)C[C@H]1C=N3)N=C[C@@H]1C[C@@H](F)CN1C2=O	12.4 °C	14 °C
COc1cc2c(cc1O)N=C[C@@H]1CCCN1C2=O	0.7 °C	0.7 °C
COc1cc2c(cc1OCCCOc1cc3c(cc1OC)C(=O)N1C[C@H](F)C[C@H]1C=N3)N=C[C@@H]1C[C@@H](F)CN1C2=O	5.2 °C	6.2 °C
COc1cc2c(cc1OCCCCCOc1cc3c(cc1OC)C(=O)N1C[C@H](F)C[C@H]1C=N3)N=C[C@@H]1C[C@@H](F)CN1C2=O	16.9 °C	18.8 °C
COc1cc2c(cc1OCCCOc1cc3c(cc1OC)C(=O)N1CCC[C@H]1C=N3)N=C[C@@H]1CCCN1C2=O	15.1 °C	
COc1cc2c(cc1O)N=C[C@@H]1C[C@@H](F)CN1C2=O	2.1 °C	2.3 °C
